The values that follow come from ChEMBL document CHEMBL1139611, “Structure-activity relationships of novel endomorphin-2 analogues with N-O turns induced by alpha-aminoxy acids” (Bioorg Med Chem Lett, 2005).

In general, Ki refers to the equilibrium dissociation constant of an inhibitor or competing ligand from its target.

For assay [1], the target named is T1, Mu-type opioid receptor (Rattus norvegicus, UniProt P33535). The assay is described as follows: Inhibition of [3H]DAMGO binding to Opioid receptor mu 1 of rat brain membrane. In a few lines: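 Rat brain synaptosomal P2 membranes from Wistar rats in 50 mM Tris-HCl, pH 7.4. […] Nonspecific binding was defined with naloxone. Ki was derived by Cheng-Prusoff. Values are means of at least three experiments.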
T1 sequence (P33535 whole entry): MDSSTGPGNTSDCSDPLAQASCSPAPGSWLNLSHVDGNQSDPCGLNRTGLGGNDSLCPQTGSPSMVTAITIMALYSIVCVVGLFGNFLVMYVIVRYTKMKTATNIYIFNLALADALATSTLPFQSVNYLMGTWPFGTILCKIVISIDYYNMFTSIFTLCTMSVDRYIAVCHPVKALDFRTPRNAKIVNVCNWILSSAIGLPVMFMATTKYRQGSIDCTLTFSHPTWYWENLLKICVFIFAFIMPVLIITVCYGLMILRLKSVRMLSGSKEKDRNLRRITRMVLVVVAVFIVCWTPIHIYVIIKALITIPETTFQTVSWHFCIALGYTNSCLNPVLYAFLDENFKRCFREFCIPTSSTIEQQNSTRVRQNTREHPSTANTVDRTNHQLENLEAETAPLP

Assay [2] has as its target Opioid receptors; mu & delta (Rattus norvegicus) (UniProt P33533+P33535). The assay is described as follows: Selectivity ratio of Opioid receptor delta 1 to Opioid receptor mu 1. Format: protein assay.
In assay [3] the target is Delta-type opioid receptor (Rattus norvegicus, UniProt P33533). Briefly: Inhibition of [3H]DPDPE binding to Opioid receptor delta 1 of rat brain membrane. In a few lines:
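Competition binding on Wistar rat brain synaptosomal P2 membranes in 50 mM Tris–HCl, pH 7.4. […] Delta sites were labelled with [3H]DPDPE (1 nM, Kd 2.75 nM) for 3 h at 25 °C. Nonspecific binding was taken with naloxone. Ki was derived by Cheng–Prusoff; values are means of ≥3 experiments.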

In assay [4] the target is Delta-type opioid receptor (Rattus norvegicus) (UniProt P33533). Briefly: Percent decrease of maximum binding towards Opioid receptor delta 1 in rat brain membrane using [3H]DPDPE at 10 uM concentration. It is filed as cell membranes. Further details: scale not given: the % may be the effect or the level left; call rule not given here.
Chain of Delta-type opioid receptor (Rattus norvegicus) (P33533 whole entry): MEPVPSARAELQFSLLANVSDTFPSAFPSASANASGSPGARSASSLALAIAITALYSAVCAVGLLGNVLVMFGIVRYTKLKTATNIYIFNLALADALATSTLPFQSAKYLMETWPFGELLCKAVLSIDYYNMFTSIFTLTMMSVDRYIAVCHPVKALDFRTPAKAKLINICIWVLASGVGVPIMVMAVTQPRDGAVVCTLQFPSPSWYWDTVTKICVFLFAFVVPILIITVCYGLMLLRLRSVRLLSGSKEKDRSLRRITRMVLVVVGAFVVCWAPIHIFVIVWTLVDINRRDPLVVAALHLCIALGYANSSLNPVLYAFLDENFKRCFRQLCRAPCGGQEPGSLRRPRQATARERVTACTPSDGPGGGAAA
Assay [5] addresses Mu-type opioid receptor (Rattus norvegicus) (UniProt P33535). The assay is described as follows: Percent inhibition of [3H]-DAMGO binding to Opioid receptor mu 1 of rat brain membrane at 10 uM. Set-up: scale not given: the % may be the effect or the level left.
Assay [6] concerns the target Delta-type opioid receptor (Rattus norvegicus) (UniProt P33533). Briefly: Percent inhibition of [3H]DPDPE binding to Opioid receptor delta 1 of rat brain membrane at 10 uM. Set-up: scale not given: the % may be the effect or the level left.
Assay [7] has as its target T1, Mu-type opioid receptor. The assay is described as follows: Inhibition of [3H]DAMGO binding to Opioid receptor mu 1 of rat brain membrane; na= No activity.

Chain of Delta-type opioid receptor (P33533 whole entry): as above
Chain of Opioid receptors; mu & delta (Rattus norvegicus) (P33533 whole entry, looked up): as the sequence (P33533 whole entry) above
Chain of Opioid receptors; mu & delta (Rattus norvegicus) (P33535 whole entry, looked up): as the sequence (P33535 whole entry) above
Chain of Mu-type opioid receptor (Rattus norvegicus) (P33535 whole entry): as above

Take `NC(=O)[C@H](Cc1ccccc1)NC(=O)[C@H](Cc1ccccc1)O/N=C/[C@@H]1CCCN1C(=O)[C@@H](N)Cc1ccc(O)cc1`: the results for the Ki (on Mu-type opioid receptor [1]; in assay [3]) were 408 µM and 19.8 µM, respectively. Moreover, the Selectivity in assay [2] was determined as 4.1.
The corresponding values for `NC(=O)[C@H](Cc1ccccc1)NC(=O)[C@@H](Cc1ccccc1)O/N=C/[C@@H]1CCCN1C(=O)[C@@H](N)Cc1ccc(O)cc1` are 4.04 µM, 37.1 µM and 9.
Take `NC(=O)[C@H](Cc1ccccc1)NC(=O)[C@H](Cc1ccccc1)NC(=O)[C@@H](Cc1ccccc1)NO[C@@H](N)Cc1ccc(O)cc1`: the Activity in assay [4] turned out to be 18%; in assay [5] it was 22%. Moreover, the Ki (on Mu-type opioid receptor [1]; in assay [3]) was more than 10 µM in each case.
Take `NC(=O)[C@H](Cc1ccccc1)NC(=O)[C@H](Cc1ccccc1)NC(=O)[C@@H]1CCN(C(=O)[C@@H](N)Cc2ccc(O)cc2)C1`: the Ki worked out at 0.00823 µM at Mu-type opioid receptor [1] and 8.36 µM in assay [3]. For the same compound, the Selectivity in assay [2] was found to be 1020.
As for `NC(=O)[C@H](Cc1ccccc1)NC(=O)[C@@H](Cc1ccccc1)NO[C@@H]1CCCN1C(=O)[C@@H](N)Cc1ccc(O)cc1`, the inhibitory constant (Ki) was 0.6 µM at Mu-type opioid receptor [1] and more than 10 µM in assay [3]. In addition, the Activity in assay [6] is 30%. In addition, the Selectivity in assay [2] was more than 17.
The corresponding values for `NC(=O)[C@H](Cc1ccccc1)NC(=O)[C@H](Cc1ccccc1)NO[C@@H]1CCCN1C(=O)[C@@H](N)Cc1ccc(O)cc1` are 0.434 µM, more than 10 µM, 15% and more than 23.
`NC(=O)[C@H](Cc1ccccc1)NC(=O)[C@H](Cc1ccccc1)NC(=O)[C@H](Cc1ccccc1)NO[C@@H](N)Cc1ccc(O)cc1`: in assay [4], the Activity worked out at 30%. The inhibition constant (Ki) in assay [3] is more than 10 µM; on Mu-type opioid receptor [7] it was “Not Active”.
